Data taken from ChEMBL document CHEMBL3227986, “Design of species- or isozyme-specific enzyme inhibitors. 1. Effect of thymidine substituents on affinity for the thymidine site of hamster cytoplasmic thymidine kinase” (J Med Chem, 1979).
The source made the active and inactive calls. The rule behind the calls is not given here.

Key:
[1] = target: T1, Thymidine kinase, cytosolic (Homo sapiens) (UniProt P04183); experiment: Effect on human cytoplasmic thymidine kinase using [14C]thymidine at 2 mM after 10 mins by liquid scintillation spectrometer analysis relative to control in presence of Mg2+
T1 sequence (whole entry): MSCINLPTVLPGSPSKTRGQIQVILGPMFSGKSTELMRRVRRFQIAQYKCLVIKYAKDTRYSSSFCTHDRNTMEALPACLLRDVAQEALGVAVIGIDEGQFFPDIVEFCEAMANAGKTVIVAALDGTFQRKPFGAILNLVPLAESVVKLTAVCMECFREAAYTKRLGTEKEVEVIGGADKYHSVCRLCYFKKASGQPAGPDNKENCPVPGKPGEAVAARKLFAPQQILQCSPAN

[2] = target: T2, Thymidine kinase 2, mitochondrial (Homo sapiens) (UniProt O00142); experiment: Effect on human mitochondrial thymidine kinase using [14C]thymidine at 2 mM after 10 mins by liquid scintillation spectrometer analysis relative to control in presence of Mg2+
T2 sequence (whole entry): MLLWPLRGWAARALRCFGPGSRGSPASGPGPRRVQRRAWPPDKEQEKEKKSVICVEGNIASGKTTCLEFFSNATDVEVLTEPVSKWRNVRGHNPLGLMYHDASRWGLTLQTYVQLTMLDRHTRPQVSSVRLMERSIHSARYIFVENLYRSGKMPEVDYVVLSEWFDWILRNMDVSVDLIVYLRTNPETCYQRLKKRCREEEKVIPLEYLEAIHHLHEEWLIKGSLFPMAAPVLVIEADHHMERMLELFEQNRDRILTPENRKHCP

[3] = target: T3, Thymidine kinase, cytosolic (Cricetulus griseus) (UniProt P09768); experiment: Effect on thymidine kinase in BHK21 (C13) cells using [14C]thymidine at 5 mM after 10 mins by liquid scintillation spectrometer analysis relative to control in presence of Mg2+; type: cell-based; conditions: Mesocricetus auratus
T3 sequence (whole entry): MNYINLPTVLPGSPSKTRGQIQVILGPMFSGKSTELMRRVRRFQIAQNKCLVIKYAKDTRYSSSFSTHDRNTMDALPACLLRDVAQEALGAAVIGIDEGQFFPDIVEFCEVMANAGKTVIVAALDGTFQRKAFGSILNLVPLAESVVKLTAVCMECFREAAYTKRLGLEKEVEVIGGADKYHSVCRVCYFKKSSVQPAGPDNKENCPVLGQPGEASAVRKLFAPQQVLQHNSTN
Summary of the method: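 BHK21(C13) high-speed supernatant, 10 min at 37 °C, [14C]TMP on DEAE-cellulose disks, scintillation counting. Phosphate donors (nucleoside triphosphates 5 mM, giving 2.5 mM Mg2+ triphosphates) tested with 14.4 μM [14C]thymidine. Inhibitor assays used 0.19 mM [14C]thymidine: 5-iodo nucleosides at 0.19 mM with saturating Mg2+-ATP, or dCTP 5 mM with ATP 5 mM and MgCl2 7.5 mM.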

[4] = target: T3, Thymidine kinase, cytosolic (Cricetulus griseus); experiment: Inhibition of thymidine kinase in BHK21 (C13) cells using [14C]thymidine at 200 uM after 10 mins by liquid scintillation spectrometer analysis relative to control in presence of Mg2+; type: cell-based; conditions: Mesocricetus auratus
[5] = target: T2, Thymidine kinase 2, mitochondrial (Homo sapiens); experiment: Inhibition of human mitochondrial thymidine kinase using [14C]thymidine at 0.19 mM after 10 mins by liquid scintillation spectrometer analysis relative to control in presence of Mg2+
[6] = target: T3, Thymidine kinase, cytosolic (Cricetulus griseus); experiment: Inhibition of thymidine kinase in BHK21 (C13) cells using thymidine as substrate assessed as formation of TMP at 12 mM; type: cell-based; conditions: Mesocricetus auratus
Summary of the method: (§1)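 BHK21(C13) 100000g supernatant in Tris-HCl 0.05 M pH 8.0, ATP 5 mM, MgCl2 2.5 mM, [14C]thymidine 3.6 μM, 10 min at 37 °C. Reaction stopped by boiling; [14C]TMP bound to DEAE-cellulose disks and counted by liquid scintillation, corrected for unincubated blanks.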

[7] = target: T3, Thymidine kinase, cytosolic (Cricetulus griseus); experiment: Activity at thymidine kinase in BHK21 (C13) cells at 54 to 542 uM after 30 mins relative to thymidine; type: cell-based; conditions: Mesocricetus auratus
Summary of the method: (§2)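 Radiolabeled thymidine or 2'-deoxyuridine derivatives tested as substrates: 40 μL BHK21(C13) 100000g supernatant, Tris-HCl 0.05 M pH 8.0, ATP 5 mM, MgCl2 2.5 mM, no thymidine, 30 min at 37 °C. Products separated by paper electrophoresis in 0.05 M triethylammonium bicarbonate pH 7.6; radioactivity counted in the TMP region.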

[8] = target: T3, Thymidine kinase, cytosolic (Cricetulus griseus); experiment: Inhibition of thymidine kinase in BHK21 (C13) cells using thymidine as substrate assessed as formation of TMP at 6 mM; type: cell-based; conditions: Mesocricetus auratus
Summary of the method: as §1

[9] = target: T3, Thymidine kinase, cytosolic (Cricetulus griseus); experiment: Inhibition of thymidine kinase in BHK21 (C13) cells using thymidine as substrate assessed as formation of TMP at 10 mM; type: cell-based; conditions: Mesocricetus auratus
Summary of the method: as §1

[10] = target: T3, Thymidine kinase, cytosolic (Cricetulus griseus); experiment: Inhibition of thymidine kinase in BHK21 (C13) cells using thymidine as substrate assessed as formation of TMP at 5 mM; type: cell-based; conditions: Mesocricetus auratus
Summary of the method: as §1

[11] = target: T3, Thymidine kinase, cytosolic (Cricetulus griseus); experiment: Inhibition of thymidine kinase in BHK21 (C13) cells using thymidine as substrate assessed as formation of TMP at 0.2 mM; type: cell-based; conditions: Mesocricetus auratus
Summary of the method: as §1

[12] = target: T3, Thymidine kinase, cytosolic (Cricetulus griseus); experiment: Inhibition of thymidine kinase in BHK21 (C13) cells using thymidine as substrate assessed as formation of TMP at 0.1 mM; type: cell-based; conditions: Mesocricetus auratus
Summary of the method: as §1

[13] = target: T3, Thymidine kinase, cytosolic (Cricetulus griseus); experiment: Inhibition of thymidine kinase in BHK21 (C13) cells using thymidine as substrate assessed as formation of TMP at 4 mM; type: cell-based; conditions: Mesocricetus auratus
Summary of the method: as §1

[14] = target: T3, Thymidine kinase, cytosolic (Cricetulus griseus); experiment: Inhibition of thymidine kinase in BHK21 (C13) cells using thymidine as substrate assessed as formation of TMP at 2 mM; type: cell-based; conditions: Mesocricetus auratus
Summary of the method: as §1

[15] = target: T3, Thymidine kinase, cytosolic (Cricetulus griseus); experiment: Inhibition of thymidine kinase in BHK21 (C13) cells using [14C]thymidine at 100 to 200 uM after 10 mins by liquid scintillation spectrometer analysis relative to control in presence of Mg2+; type: cell-based; conditions: Mesocricetus auratus
[16] = target: T3, Thymidine kinase, cytosolic (Cricetulus griseus); experiment: Activity at thymidine kinase in BHK21 (C13) cells at 400 uM after 30 mins relative to thymidine; type: cell-based; conditions: Mesocricetus auratus
Summary of the method: as §2

[17] = target: T4, Thymidine kinase, cytosolic (Mus musculus, UniProt P04184); experiment: Competitive inhibition of thymidine kinase in mouse Ehrlich's ascites cells
T4 sequence (P04184 whole entry): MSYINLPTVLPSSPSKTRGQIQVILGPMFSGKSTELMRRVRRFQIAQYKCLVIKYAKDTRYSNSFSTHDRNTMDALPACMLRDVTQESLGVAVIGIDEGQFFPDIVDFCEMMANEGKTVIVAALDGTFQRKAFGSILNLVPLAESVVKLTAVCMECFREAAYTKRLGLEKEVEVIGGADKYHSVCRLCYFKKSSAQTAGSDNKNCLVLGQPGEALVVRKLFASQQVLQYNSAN

[18] = target: T3, Thymidine kinase, cytosolic (Cricetulus griseus); experiment: Inhibition of thymidine kinase in BHK21 (C13) cells using thymidine as substrate assessed as formation of TMP at 7.8 mM; type: cell-based; conditions: Mesocricetus auratus
Summary of the method: as §1

[19] = target: T3, Thymidine kinase, cytosolic (Cricetulus griseus); experiment: Inhibition of thymidine kinase in BHK21 (C13) cells using thymidine as substrate assessed as formation of TMP at 15.5 mM; type: cell-based; conditions: Mesocricetus auratus
Summary of the method: as §1

Nc1nc(=O)c2ncn([C@@H]3O[C@H](COP(=O)(O)OP(=O)(O)OP(=O)(O)O)[C@@H](O)[C@@H]3O)c2[nH]1 was tested, and the Activity [1] was 36%, the Activity [2] was 46% and the Activity [3] was 6%.
CC(=O)Nc1cn([C@H]2C[C@H](O)[C@@H](COP(=O)(O)OP(=O)(O)OP(=O)(O)O)O2)c(=O)[nH]c1=O was tested, and the inhibition [4] was “Active”.
Nc1ncnc2c1ncn2[C@@H]1O[C@H](COP(=O)(O)OP(=O)(O)OP(=O)(O)O)[C@@H](O)[C@H]1O gave an Activity [1] of 100%, an Activity [2] of 100% and an Activity [3] of 100%.
Nc1nc(=O)n([C@H]2C[C@H](O)[C@@H](CO)O2)cc1I was tested, and the inhibition [5] was 64%.
CC(=O)NCc1cn([C@H]2C[C@H](O)[C@@H](CO)O2)c(=O)[nH]c1=O gave an inhibition [6] of 0%, an Activity [7] of under 0.25% and an inhibition [8] of 0%.
With CCNc1ccn([C@H]2C[C@H](O)[C@@H](CO)O2)c(=O)n1 the inhibition [9] was 38% and the inhibition [10] was 24%.
In the case of O=c1[nH]c(=O)n([C@H]2C[C@H](O)[C@@H](CO)O2)cc1I, the inhibition [5] is reported as 31%.
In the case of O=c1ccn([C@H]2C[C@H](O)[C@@H](CO)O2)c(=O)[nH]1, the inhibition [11] is reported as 59% and the inhibition [12] is reported as 38%.
For O=C(CI)NCCC(=O)Nc1cn([C@H]2C[C@H](O)[C@@H](CO)O2)c(=O)[nH]c1=O, the inhibition [13] was 36% and the inhibition [14] was 22%.
For CCC(=O)NCC(OP(=O)(O)OP(=O)(O)OP(=O)(O)O)[C@H]1O[C@@H](n2cc(C)c(=O)[nH]c2=O)C[C@@H]1O (single isomer, unassigned; more polar), the inhibition [15] was “Active”.
Compound Nc1ccn([C@@H]2O[C@H](COP(=O)(O)OP(=O)(O)OP(=O)(O)O)[C@@H](O)[C@H]2O)c(=O)n1 has an Activity [1] of 21%, an Activity [2] of 79% and an Activity [3] of 15%.
In the case of CCC(=O)NCC(OP(=O)(O)OP(=O)(O)OP(=O)(O)O)[C@H]1O[C@@H](n2cc(C)c(=O)[nH]c2=O)C[C@@H]1O (single isomer, unassigned), the inhibition [15] is reported as “Active”.
CC(=O)NCC(O)[C@H]1O[C@@H](n2cc(C)c(=O)[nH]c2=O)C[C@@H]1O (stereo in doubt; [14C]4a) was tested, and the Activity [16] was “inactive”.
CCOC1N([C@H]2C[C@H](O)[C@@H](CO)O2)C(=O)NC(=O)C1(C)Br (single isomer, unassigned) was tested, and the Ki [17] was 24 µM.
Compound CCCn1c(=O)ccn([C@H]2C[C@H](O)[C@@H](CO)O2)c1=O has an inhibition [18] of 18% and an inhibition [19] of 36%.
